Cneo AK release: causes C. neoformans cell lysis; lysis activity, % at 15 µM; adenylate kinase release luminescence, 4 h; normalised: neutral wells 0, clomiphene wells 100; hit rate 0.2% among 360,000;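 active = mean lysis activity across replicates of at least 80%, whatever share of replicates individually reach that level; inactive = mean lysis activity below 80%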
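Test system: log-phase Cryptococcus neoformans yeast cells. Input: 5 × 10^6 yeast cells/mL. Medium: fresh YPD growth medium. Doses: single dose. Incubation: static 4 h at 37 °C with compound, 1 h detection. Measured by: luminescent adenylate kinase detection reagent. Read-out: signal increase indicating cell lysis. Benchmarks: Clomiphene.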
esBAF inh: inhibitors of esBAF chromatin remodeling in mouse ES cells. Bmi1-luciferase knock-in reporter, 24 h; 100% = twice the neutral-well signal. reporter increase, % at 12.5 µM. hit rate 2% among 350,000; in the data active = activation above about 40%; inconclusive = no clear call, values can overlap the other calls;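 also: 0% = median of the plate's neutral control wells and 100% = double that signal; a rise in the Bmi1 reporter signal indicates esBAF inhibition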
MITF TRPM1 HTS: activators of MITF-driven TRPM1 promoter activity in SK-MEL-5 cells; SK-MEL-5 TRPM1-promoter luciferase, 24 h; % of positive control, neutral wells = 0; activation, % at 12.5 µM; hit rate 0.75% among 300,000;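 active = mean activation of at least 80% with every replicate also reaching 80%; inconclusive = mean reaches 80% but some replicate falls short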;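 also: 0% = neutral control wells and 100% = parthenolide positive control wells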
HIV Env fusion: blocks HIV Env-driven cell-cell fusion | HeLa-JRFL Env/CEM21 cell fusion, luciferase | inhibition, % at 12.3 µM | hit rate 1.1% among 360,000;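 active = mean replicate inhibition score of at least 50 and every replicate individually at or above 50; inconclusive = only one of the two criteria met; inactive = mean below 50 and not all replicates reaching 50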;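 also: 0% = plate neutral controls and 100% = maraviroc near 300 nM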
Wnt bcat act: Wnt/beta-catenin pathway activation; activation, % at 9.35 µM; hit rate 1.2% among 300,000; Wnt/beta-catenin reporter cell assay, activator, plate reader; in the data active = activation above about 30%, passing the limit was not always enough; inconclusive = no clear call, values can overlap the other calls;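 also: 0% = neutral control wells and 100% = positive control wells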
ERAP1 HTS inh: ERAP1 (human) enzyme inhibition. recombinant ERAP1, Leu-AMC fluorescence, 60 min. inhibition, % at 10.7 µM. hit rate 0.15% among 340,000. AID 652197;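 active = mean replicate inhibition of at least 30%, or all replicates individually reaching that 30% level; inactive = mean below 30% and not every replicate reaching it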;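 also: 0% = neutral control wells and 100% = L-leucinethiol positive control wells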
Target sequence (Q9NZ08 whole entry, looked up): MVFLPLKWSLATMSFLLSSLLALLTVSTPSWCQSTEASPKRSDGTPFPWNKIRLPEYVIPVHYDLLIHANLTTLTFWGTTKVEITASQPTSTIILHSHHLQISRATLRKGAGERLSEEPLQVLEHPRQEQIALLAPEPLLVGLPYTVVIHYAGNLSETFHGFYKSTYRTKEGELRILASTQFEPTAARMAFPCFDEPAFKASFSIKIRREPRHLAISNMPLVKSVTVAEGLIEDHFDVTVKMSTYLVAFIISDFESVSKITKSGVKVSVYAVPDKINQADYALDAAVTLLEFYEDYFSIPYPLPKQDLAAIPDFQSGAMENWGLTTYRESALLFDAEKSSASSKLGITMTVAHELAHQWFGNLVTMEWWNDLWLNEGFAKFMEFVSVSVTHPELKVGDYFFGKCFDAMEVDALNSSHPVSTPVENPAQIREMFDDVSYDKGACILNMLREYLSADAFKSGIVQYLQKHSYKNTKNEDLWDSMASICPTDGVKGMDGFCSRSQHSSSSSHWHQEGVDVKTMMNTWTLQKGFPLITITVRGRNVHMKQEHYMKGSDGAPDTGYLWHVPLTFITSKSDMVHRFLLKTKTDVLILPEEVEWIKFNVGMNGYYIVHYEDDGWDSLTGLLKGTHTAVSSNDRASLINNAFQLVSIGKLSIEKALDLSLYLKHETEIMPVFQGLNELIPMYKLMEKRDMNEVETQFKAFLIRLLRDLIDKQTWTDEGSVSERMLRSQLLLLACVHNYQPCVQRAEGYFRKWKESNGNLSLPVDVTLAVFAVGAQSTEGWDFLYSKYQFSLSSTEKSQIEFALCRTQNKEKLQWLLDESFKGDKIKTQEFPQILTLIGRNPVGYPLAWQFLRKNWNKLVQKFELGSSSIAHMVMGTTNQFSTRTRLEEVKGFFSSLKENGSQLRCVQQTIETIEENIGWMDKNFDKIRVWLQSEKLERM
* hit, by the source's call; ? = inconclusive; / = not tested or not shown; [ ] = dose if it differs, or a comment. An excerpt weighted towards active compounds, which were near 3.5% of everything screened.

SMILES	Cneo AK release	esBAF inh	MITF TRPM1 HTS	HIV Env fusion	Wnt bcat act	ERAP1 HTS inh
CO[C@@H]1CN(C)C(=O)c2ccc(NC(=O)c3ccccc3)cc2OC[C@@H](C)N(C(C)=O)C[C@@H]1C	/	/	/	/	/	3
COc1ccc(CN(C)C[C@H]2Oc3ccc(NC(=O)Cc4ccccc4)cc3CC(=O)N([C@@H](C)CO)C[C@H]2C)cc1	0	-6	/	-13[16.7 µM]	/	4
CCCc1cc(C(=O)Nc2cc(Br)ccc2O)no1	0	57*	/	20	15	4
O=C(C[n+]1cccc(Br)c1)c1ccc(-c2ccccc2)cc1	-4	44*	15	9	2	-1
Nc1nn2cc(-c3ccc(Br)cc3)nc2c2ccccc12	2	?	55	-233	44*	-3
CN1C(=O)C2(OCC(C)([N+](=O)[O-])CO2)c2ccccc21 (centres undefined)	6	-3	-9	2	-2	1
CC(C)(C)n1ncc2c(=O)n(Cc3cccc(Cn4cnc5c(cnn5C(C)(C)C)c4=O)c3F)cnc21	-4	-14	-3	92*	-16	-1
NS(=O)(=O)c1ccc(CCNC(=O)c2ccc(Br)s2)cc1	/	/	-3	12	-1	3
C/C(=N\NS(=O)(=O)c1ccc([N+](=O)[O-])cc1)c1c[nH]c2ccccc12	11	-2	-7	-1	1	7
C[C@@H]1CN([C@H](C)CO)C(=O)c2cc(NC(=O)NC3CCCCC3)ccc2O[C@H]1CN(C)Cc1ccccc1	0	3	/	-8[16.7 µM]	/	-2
CC(Cc1cccs1)NC(=O)Nc1ccc(Cl)cc1 (centres undefined)	-5	/	51	-57	58*	-1
Cc1noc(C)c1NC(=O)Nc1ccc2c(c1)CC(=O)N([C@H](C)CO)C[C@H](C)[C@H](CN(C)C(=O)Nc1ccc(C(F)(F)F)cc1)O2	-3	1	/	-18[16.7 µM]	/	3
CO[C@@H]1CN(C)C(=O)c2ccc(NS(C)(=O)=O)cc2OC[C@H](C)N(CCC(F)(F)F)C[C@H]1C	1	2	/	16[16.7 µM]	/	1
CC(C)NC(=O)N(C)C[C@H]1OCCCC[C@H](C)Oc2ccc(NC(=O)Nc3cccc4ccccc34)cc2C(=O)N([C@H](C)CO)C[C@@H]1C	-3	-2	/	-31[16.7 µM]	/	-4
Cc1ccnc(NC(=O)CC(NC(=O)c2ccccc2Cl)c2ccccc2)c1 (centres undefined)	-1	52*	58	-56	-4	-3
COc1ccc2sc(NC(=O)CC(C)C)nc2c1	-12	40	?	-125	57*	/
COc1ccc(Cn2nnnc2C(c2cc3cc(C)cc(C)c3[nH]c2=O)N2CCOCC2)cc1 (centres undefined)	0	0	-5	131*	/	/
COc1ccc2sc(NC(C)=O)nc2c1	-2	27	54	-44	48*	/
C[C@@H]1CCCCO[C@@H](CN(C)C(=O)Nc2ccc3c(c2)OCO3)[C@H](C)CN([C@@H](C)CO)C(=O)c2cc(NS(C)(=O)=O)ccc2O1	1	-1	/	6[16.7 µM]	/	-3
NC(=O)c1ccc(NC(=O)CSc2cn(CC(=O)N3CCOCC3)c3ccccc23)cc1	0	-2	2	15	-1	3
Oc1ccc(COCc2ccccc2)c2cccnc12	0	60*	-25	/	1	/
COc1ccc(-c2cc(C(F)(F)F)nc(SCC(N)=O)n2)cc1	2	51*	-5	/	/	/
COC(=O)C(C)Sc1n[nH]c(=S)s1 (centres undefined)	/	/	11	/	/	/
CCC(=O)N1[C@H](CO)[C@@H](c2ccccc2)C12CN(C(=O)Nc1cccc(OC)c1)C2	/	/	/	/	/	-2
FC(F)(F)c1ccccc1CN1CCCc2nc(-c3ccccc3)ccc21	/	/	/	12	0	1
SMILES	Cneo AK release	esBAF inh	MITF TRPM1 HTS	HIV Env fusion	Wnt bcat act	ERAP1 HTS inh
Cc1noc(C)c1NC(=O)N(C)C[C@H]1OCCCC[C@H](C)Oc2ccc(NS(=O)(=O)c3ccc(Cl)cc3)cc2C(=O)N([C@@H](C)CO)C[C@@H]1C	6	7	/	-64[16.7 µM]	/	-3
O=C(NCCc1cccs1)C1CC(c2ccc([N+](=O)[O-])cc2)=NO1 (centres undefined)	-10	59*	91*	-81	34*	-2
C[C@@H]1CN([C@@H](C)CO)C(=O)c2cc(NC(=O)c3ccncc3)ccc2O[C@@H](C)CCCCO[C@@H]1CN(C)C	1	-1	/	7[16.7 µM]	/	-2
C[C@@H]1CN([C@@H](C)CO)C(=O)c2cc(C#Cc3ccccc3F)cnc2O[C@@H]1CN(C)S(=O)(=O)c1ccccc1F	0	0	/	56*[16.7 µM]	/	-4
COc1cccc(C(=O)CSc2nccn2C)c1	-3	44*	/	-5	6	/
COc1ccc(-c2nn(C)c(=O)c3ccccc23)cc1NC(=O)COc1ccc(C)cc1	2	2	-19	57*	0	-4
C[N+]1(CC(=O)OC2CCCCCCCCCCC2)CCCC1	/	/	7	23	2	3
C[C@@H]1CN([C@@H](C)CO)C(=O)c2cc(NC(=O)c3ccccc3)ccc2O[C@@H](C)CCCCO[C@@H]1CN(C)C(=O)Nc1cccc2ccccc12	-4	-2	/	-31[16.7 µM]	/	0
COc1ccc(-c2cc3cc(F)ccc3cn2)cc1	0	5	67	-157	43*	/
Oc1ccc(/C=N/Nc2nccnc2Cl)c(O)c1	-1	-45	/	?	3	/
COc1ccc(NC(=O)Nc2cnccn2)c(OC)c1	0	/	-2	57*	0	1
COCCOC(=O)N1C(=O)[C@@]2(c3ccccc31)[C@H](c1ccccc1OCCO)N1[C@H](c3ccccc3)[C@H](c3ccccc3)OC(=O)[C@H]1[C@@H]2C(=O)NC[C@H](O)c1ccccc1	-1	/	/	-202[16.7 µM]	/	4
CC(=O)N(c1nnc(-c2cccc(C)c2)s1)C1CCCC1	-3	52*	/	-34	9	1
CC1CCc2c(nc3sc4c(c3c2N)CCCC4)C1 (centres undefined)	0	30	39	-29	25	8
Cc1ccc(O)c(NC(=O)c2ccco2)c1	-8	18	17	-46	11	/
CN(Cc1nc(-c2ccccc2)no1)C1CCOCC1	0	31	65	-20	41*	1
Cc1noc(C)c1NC(=O)N(C)C[C@H]1Oc2ccc(NC(=O)NC(C)C)cc2CC(=O)N([C@H](C)CO)C[C@@H]1C	2	-2	/	18[16.7 µM]	/	3
CCCNC(=O)N1CC2(CCN(Cc3cccc(F)c3)CC2)c2c([nH]c3cc(OC)ccc23)[C@@H]1CO	/	/	/	33[16.7 µM]	/	-3
O=C(NCc1ccco1)c1sc2cc(F)ccc2c1Cl	-5	53*	72	-102	17	1
FC(F)Oc1ccc(NC(=S)NC23CC4CC(CC(C4)C2)C3)cc1	2	50*	4	-2	-1	-1
COc1ccc(NC(=O)Nc2ccc3c(c2)C(=O)N([C@@H](C)CO)C[C@H](C)[C@H](CN(C)C(=O)Nc2ccc4c(c2)OCO4)OCCCC[C@@H](C)O3)cc1	-3	-2	/	-8[16.7 µM]	/	4
COc1ccc(/C=N/NC(C)(C)C)c(OC)c1	-5	-4	-5	7	-1	0
CC1Cc2ccccc2N1C(=O)COc1ccc2c(c1)OCO2 (centres undefined)	-1	/	71	-7	0	31*
Cn1cnc(S(=O)(=O)N[C@H]2C=C[C@@H](CC(=O)Nc3ccccc3)O[C@@H]2CO)c1	-2	3	/	-3[16.7 µM]	/	0
O=C(C[C@@H]1C[C@H]2c3cc(NC(=O)C4CCOCC4)ccc3O[C@H]2[C@@H](CO)O1)NCc1ccccc1	-1	6	/	90*[16.7 µM]	/	0

High-throughput results from PubChem.
